A short description of assay [1]: Cytoprotective activity in BGMK cells assessed as reduction in thapsigargin-induced ER stress-mediated cell death by measuring cell viability at 10 uM preincubated for 2 hrs followed by thapsigargin addition measured after 24 hrs by CCK8 assay relative to control. The format is cell-based. The conditions noted are these: Chlorocebus aethiops, read-out: Activity. A digest of the protocol: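 BGMK cells subcultured at 1.2×10^4 cells/ml, pretreated with compound 2 h, then thapsigargin 0.15 μM (150 nM) added for 24 h. Cells then washed, fed fresh complete DMEM plus CCK-8 reagent, incubated 2 h, absorbance read as viability. Salubrinal included as positive control; data as mean ± SEM.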
(In general: Tetrazolium dyes change colour on reduction, which living cells bring about.)

For assay [2], the target named is SUMO-activating enzyme (Homo sapiens) (UniProt Q9UBE0+Q9UBT2). Briefly: Induction of SUMO-E1/E2 (unknown origin) mediated sumoylation of His-RanGap-1 after 30 mins by HTRF assay relative to control. Type of assay: protein-complex assay. Also on record: concentration or dose not given beside the values. A general note: TR-FRET usually uses a lanthanide donor and a delayed reading to cut background.

Assay [3] can be described thus: (§1) Cytoprotective activity in rat CSM14.1 cells assessed as reduction in thapsigargin-induced ER stress-mediated cell death preincubated for 2 hrs followed by thapsigargin addition measured after 20 hrs by ATPlite assay. Type of assay: functional, cell-based. In short, it runs like this:
(§2)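 Rat striatal neuroprogenitor CSM14.1 cells were trypsinized, plated in 96-well plates and held overnight at 32 °C. Cells were pretreated with compound for 2 h, then given thapsigargin in DMEM (15 μM final) for another 20 h. Viability was read as cellular ATP content. Thapsigargin without compound served as the 100% death reference and DMSO without thapsigargin as the 100% viability reference. Dose-response data are given as mean ± SEM.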
(In general: ATP-based viability assays read luminescence as a measure of living cells.)

Assay [4] is filed under the species Rattus norvegicus. The assay is described as §1. Type of assay: functional, cell-based. In short, it runs like this: as §2

In the case of `CC(=O)Nc1ccc(S(=O)(=O)Nc2cccc3cccnc23)cc1`, the viability at 10 µM in assay [1] worked out at 53.7%. The same compound displayed an Activity in assay [2] of 28%.

One may read the EC50 as the midpoint of the concentration-response curve. As to `Cc1ccc2sc(NNC(=O)c3cc(=O)c4ccccc4o3)nc2c1C`, in assay [1], the viability at 10 µM was found to be 54.9%. Besides, the Activity in assay [2] was 38%; in assay [4] it was “Dose-dependent effect”. The EC50 in assay [3] lay in the range of 1.2 to 9.8 µM.

`O=S(=O)(Nc1cccc2cccnc12)c1ccccc1`: the viability at 10 µM in assay [1] came out at 35.2%. In addition, the Activity in assay [2] is 25%.

On to `O=C(/C=C/c1ccccc1)NC(NC(=S)Nc1cccc2cccnc12)C(Cl)(Cl)Cl` (centres undefined) [SALUBRINAL], for which the viability at 10 µM in assay [1] stood at 47.2%.

Consider `O=C(Nc1nc(-c2ccccn2)cs1)c1ccc(Br)s1`, for which, in assay [1], the viability at 10 µM was 83.3%. In assay [2], this compound showed an Activity of 37%.

`Cc1cc(C)c2nc(NNC(=O)c3cc(=O)c4ccccc4o3)sc2c1`: the viability at 10 µM in assay [1] amounted to 60.3%. This compound came in with an Activity in assay [2] of 33%.

For the compound `Cc1ccc(S(=O)(=O)Nc2cccc3cccnc23)cc1`, the viability at 10 µM in assay [1] turned out to be 52%. The Activity in assay [2] was 29%.

Take `O=C(Nc1nc(-c2ccccn2)cs1)c1ccc(Cl)s1`: in assay [1], the viability at 10 µM turned out to be 45.3%. The compound also yielded an Activity in assay [2] of 25%.

In the case of `COc1cccc2sc(NNC(=O)C3COc4ccccc4O3)nc12` (centres undefined), the viability at 10 µM in assay [1] was determined as 38.4%. The compound further had an Activity in assay [2] of 17%.

For the compound `O=C(Nc1nc(-c2ccccn2)cs1)c1ccc2c(c1)OCCO2`, the viability at 10 µM in assay [1] came to 54.9%. Also, the Activity in assay [2] amounted to 20%.

`O=C(Nc1nc(-c2ccccn2)cs1)C1COc2ccccc2O1` (centres undefined): in assay [1], the viability at 10 µM turned out to be 81.4%. Moreover, the values for the Activity in assay [2] and in assay [4] were 53% and “Dose-dependent effect”, respectively. Further, the EC50 in assay [3] was in the range of 1.2 to 9.8 µM.

Turning to `O=S(=O)(Nc1cccc2cccnc12)c1ccc(S(=O)(=O)N2CCCC2)cc1`, in assay [1], the viability at 10 µM is 62.4%. The Activity was 43% in assay [2] and “Dose-dependent effect” in assay [4]. Moreover, the EC50 in assay [3] is 1.2 to 9.8 µM.

For the origin of these results see ChEMBL document CHEMBL4184102, “Small molecule SUMOylation activators are novel neuroprotective agents” (Bioorg Med Chem Lett, 2018).
